In ChEMBL document CHEMBL5058577, “EUbOPEN Chemogenomics Library 2 (Multiplex)” (2022):

Test system: U2OS
Test: Multiplex assay against U2OS
Assay type: toxicity, cell-based
Conditions: human
In short: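 Cells were classed with CellPathfinder machine-learning gating, first as Hoechst high-intensity objects or normal cells, then (normal cells) as healthy, pyknosed or fragmented nuclei, and finally (pyknosed cells) as mitotic or apoptotic. Staining of live cells at seeding used Hoechst33342, BioTracker Green Microtubule Cytoskeleton Dye, MitoTracker Red and Annexin V Alexa Fluor 680, with imaging on a CQ1 microscope at 37°C and 5% CO2 after compound addition. Tubulin, mitochondrial-mass and membrane-permeability phenotypes are per cents of healthy-nucleus cells.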

[1] = 12 h, 1 µM, compound concentration 1 uM, replicate 1
[2] = 12 h, 1 µM, compound concentration 1 uM, replicate 2
[3] = 12 h, 10 µM, compound concentration 10 uM, replicate 1
[4] = 12 h, 10 µM, compound concentration 10 uM, replicate 2
[5] = 24 h, 1 µM, compound concentration 1 uM, replicate 1
[6] = 24 h, 1 µM, compound concentration 1 uM, replicate 2
[7] = 24 h, 10 µM, compound concentration 10 uM, replicate 1
[8] = 24 h, 10 µM, compound concentration 10 uM, replicate 2
[9] = 48 h, 1 µM, compound concentration 1 uM, replicate 1
[10] = 48 h, 1 µM, compound concentration 1 uM, replicate 2
[11] = 48 h, 10 µM, compound concentration 10 uM, replicate 1
[12] = 48 h, 10 µM, compound concentration 10 uM, replicate 2

In the case of `Cc1cc(=O)n(C)c2cc(N3C(=O)CC[C@H](NS(=O)(=O)CC(C)C)[C@H]3c3ccc(Cl)cc3)ccc12`, the “Population Apoptotic (%)” value [1] is reported as 87%, the “Population Fragmented Nuclei (%)” value [1] is reported as 24% and the “Population Healthy Nuclei (%)” value [1] is reported as 66%. The “Population Hoechst High Intensity Objects (%)” value [1] was 3%, the “Population Membrane Permeable-Phenotype (%)” value [1] was 3% and the “Population Mitochondria Different-Phenotype (%)” value [1] was 1%. The “Population Mitotic Cells (%)” value [1] was 12%, the “Population Normal (%)” value [1] was 96% and the “Population Pyknosed Nuclei (%)” value [1] was 9%. For the same compound, the “Population Tubulin-Different-Phenotype (%)” value [1] was 1%, the “Total Cell Count” value [1] was 263 and the “Population Apoptotic (%)” value [2] was 63%. The “Population Fragmented Nuclei (%)” value [2] was 21%, the “Population Healthy Nuclei (%)” value [2] was 68% and the “Population Hoechst High Intensity Objects (%)” value [2] was 1%. For the same compound, the “Population Membrane Permeable-Phenotype (%)” value [2] was 2%, the “Population Mitochondria Different-Phenotype (%)” value [2] was 2% and the “Population Mitotic Cells (%)” value [2] was 36%. The “Population Normal (%)” value [2] was 98%, the “Population Pyknosed Nuclei (%)” value [2] was 10% and the “Total Cell Count” value [2] was 110. For the same compound, the “Population Apoptotic (%)” value [3] was 57%, the “Population Fragmented Nuclei (%)” value [3] was 21% and the “Population Healthy Nuclei (%)” value [3] was 55%. The “Population Hoechst High Intensity Objects (%)” value [3] was 5%, the “Population Membrane Permeable-Phenotype (%)” value [3] was 63% and the “Population Mitochondria Different-Phenotype (%)” value [3] was 44%. For the same compound, the “Population Mitotic Cells (%)” value [3] was 42%, the “Population Normal (%)” value [3] was 94% and the “Population Pyknosed Nuclei (%)” value [3] was 23%. The “Population Tubulin-Different-Phenotype (%)” value [3] was 65%, the “Total Cell Count” value [3] was 240 and the “Population Fragmented Nuclei (%)” value [4] was 16%. For the same compound, the “Population Healthy Nuclei (%)” value [4] was 60%, the “Population Hoechst High Intensity Objects (%)” value [4] was 3% and the “Population Membrane Permeable-Phenotype (%)” value [4] was 35%. The “Population Mitochondria Different-Phenotype (%)” value [4] was 68%, the “Population Normal (%)” value [4] was 96% and the “Population Tubulin-Different-Phenotype (%)” value [4] was 60%. For the same compound, the “Total Cell Count” value [4] was 83, the “Population Apoptotic (%)” value [5] was 74% and the “Population Fragmented Nuclei (%)” value [5] was 20%. For the same compound, the “Population Healthy Nuclei (%)” value [5] was 68%, the “Population Hoechst High Intensity Objects (%)” value [5] was 3% and the “Population Membrane Permeable-Phenotype (%)” value [5] was 6%. For the same compound, the “Population Mitochondria Different-Phenotype (%)” value [5] was 3%, the “Population Mitotic Cells (%)” value [5] was 25% and the “Population Normal (%)” value [5] was 96%. The “Population Pyknosed Nuclei (%)” value [5] was 11%, the “Population Tubulin-Different-Phenotype (%)” value [5] was 4% and the “Total Cell Count” value [5] was 322. The “Population Apoptotic (%)” value [6] was 82%, the “Population Fragmented Nuclei (%)” value [6] was 18% and the “Population Healthy Nuclei (%)” value [6] was 69%. For the same compound, the “Population Hoechst High Intensity Objects (%)” value [6] was 1%, the “Population Membrane Permeable-Phenotype (%)” value [6] was 9% and the “Population Mitochondria Different-Phenotype (%)” value [6] was 2%. The “Population Mitotic Cells (%)” value [6] was 17%, the “Population Normal (%)” value [6] was 98% and the “Population Tubulin-Different-Phenotype (%)” value [6] was 6%. For the same compound, the “Total Cell Count” value [6] was 146, the “Population Apoptotic (%)” value [7] was 71% and the “Population Fragmented Nuclei (%)” value [7] was 20%. For the same compound, the “Population Healthy Nuclei (%)” value [7] was 56%, the “Population Hoechst High Intensity Objects (%)” value [7] was 5% and the “Population Membrane Permeable-Phenotype (%)” value [7] was 25%. The “Population Mitochondria Different-Phenotype (%)” value [7] was 40%, the “Population Mitotic Cells (%)” value [7] was 28% and the “Population Normal (%)” value [7] was 94%. For the same compound, the “Population Pyknosed Nuclei (%)” value [7] was 23%, the “Population Tubulin-Different-Phenotype (%)” value [7] was 28% and the “Total Cell Count” value [7] was 262. For the same compound, the “Population Apoptotic (%)” value [8] was 81%, the “Population Fragmented Nuclei (%)” value [8] was 26% and the “Population Healthy Nuclei (%)” value [8] was 62%. For the same compound, the “Population Hoechst High Intensity Objects (%)” value [8] was 2%, the “Population Membrane Permeable-Phenotype (%)” value [8] was 36% and the “Population Mitochondria Different-Phenotype (%)” value [8] was 59%. The “Population Mitotic Cells (%)” value [8] was 18%, the “Population Normal (%)” value [8] was 97% and the “Population Pyknosed Nuclei (%)” value [8] was 10%. The “Population Tubulin-Different-Phenotype (%)” value [8] was 50%, the “Total Cell Count” value [8] was 108 and the “Population Apoptotic (%)” value [9] was 77%. For the same compound, the “Population Fragmented Nuclei (%)” value [9] was 14%, the “Population Healthy Nuclei (%)” value [9] was 73% and the “Population Hoechst High Intensity Objects (%)” value [9] was 1%. The “Population Membrane Permeable-Phenotype (%)” value [9] was 4%, the “Population Mitochondria Different-Phenotype (%)” value [9] was 3% and the “Population Mitotic Cells (%)” value [9] was 22%. The “Population Normal (%)” value [9] was 98%, the “Population Pyknosed Nuclei (%)” value [9] was 11% and the “Population Tubulin-Different-Phenotype (%)” value [9] was 2%. For the same compound, the “Total Cell Count” value [9] was 508, the “Population Apoptotic (%)” value [10] was 95% and the “Population Fragmented Nuclei (%)” value [10] was 15%. The “Population Membrane Permeable-Phenotype (%)” value [10] was 6%, the “Population Mitochondria Different-Phenotype (%)” value [10] was 5% and the “Population Mitotic Cells (%)” value [10] was 5%. The “Population Pyknosed Nuclei (%)” value [10] was 10%, the “Population Tubulin-Different-Phenotype (%)” value [10] was 4% and the “Total Cell Count” value [10] was 199. The “Population Apoptotic (%)” value [11] was 84%, the “Population Fragmented Nuclei (%)” value [11] was 25% and the “Population Healthy Nuclei (%)” value [11] was 51%. The “Population Hoechst High Intensity Objects (%)” value [11] was 6%, the “Population Membrane Permeable-Phenotype (%)” value [11] was 15% and the “Population Mitochondria Different-Phenotype (%)” value [11] was 15%. For the same compound, the “Population Mitotic Cells (%)” value [11] was 15%, the “Population Normal (%)” value [11] was 93% and the “Population Pyknosed Nuclei (%)” value [11] was 22%. The “Population Tubulin-Different-Phenotype (%)” value [11] was 10%, the “Total Cell Count” value [11] was 331 and the “Population Apoptotic (%)” value [12] was 71%. For the same compound, the “Population Fragmented Nuclei (%)” value [12] was 21%, the “Population Healthy Nuclei (%)” value [12] was 60% and the “Population Hoechst High Intensity Objects (%)” value [12] was 5%. The “Population Membrane Permeable-Phenotype (%)” value [12] was 30%, the “Population Mitochondria Different-Phenotype (%)” value [12] was 35% and the “Population Mitotic Cells (%)” value [12] was 28%. For the same compound, the “Population Normal (%)” value [12] was 94%, the “Population Pyknosed Nuclei (%)” value [12] was 18% and the “Population Tubulin-Different-Phenotype (%)” value [12] was 23%. The “Total Cell Count” value [12] was 120.
